Compound activity (PubChem)
TRPC4 block: inhibitors of mouse TRPC4 channel | Q9QUQ5 | HEK293 TRPC4beta/mu-opioid, DAMGO-evoked Fluo4 calcium flux; active compounds read low | B-score at 10 µM | 300,000 tested, 0.39% active | AID 2247;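 active = B-score over 3 SD under the library average, no early fluorescence shift, positive overall ratio signal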
Target sequence (Q9QUQ5 whole entry, looked up): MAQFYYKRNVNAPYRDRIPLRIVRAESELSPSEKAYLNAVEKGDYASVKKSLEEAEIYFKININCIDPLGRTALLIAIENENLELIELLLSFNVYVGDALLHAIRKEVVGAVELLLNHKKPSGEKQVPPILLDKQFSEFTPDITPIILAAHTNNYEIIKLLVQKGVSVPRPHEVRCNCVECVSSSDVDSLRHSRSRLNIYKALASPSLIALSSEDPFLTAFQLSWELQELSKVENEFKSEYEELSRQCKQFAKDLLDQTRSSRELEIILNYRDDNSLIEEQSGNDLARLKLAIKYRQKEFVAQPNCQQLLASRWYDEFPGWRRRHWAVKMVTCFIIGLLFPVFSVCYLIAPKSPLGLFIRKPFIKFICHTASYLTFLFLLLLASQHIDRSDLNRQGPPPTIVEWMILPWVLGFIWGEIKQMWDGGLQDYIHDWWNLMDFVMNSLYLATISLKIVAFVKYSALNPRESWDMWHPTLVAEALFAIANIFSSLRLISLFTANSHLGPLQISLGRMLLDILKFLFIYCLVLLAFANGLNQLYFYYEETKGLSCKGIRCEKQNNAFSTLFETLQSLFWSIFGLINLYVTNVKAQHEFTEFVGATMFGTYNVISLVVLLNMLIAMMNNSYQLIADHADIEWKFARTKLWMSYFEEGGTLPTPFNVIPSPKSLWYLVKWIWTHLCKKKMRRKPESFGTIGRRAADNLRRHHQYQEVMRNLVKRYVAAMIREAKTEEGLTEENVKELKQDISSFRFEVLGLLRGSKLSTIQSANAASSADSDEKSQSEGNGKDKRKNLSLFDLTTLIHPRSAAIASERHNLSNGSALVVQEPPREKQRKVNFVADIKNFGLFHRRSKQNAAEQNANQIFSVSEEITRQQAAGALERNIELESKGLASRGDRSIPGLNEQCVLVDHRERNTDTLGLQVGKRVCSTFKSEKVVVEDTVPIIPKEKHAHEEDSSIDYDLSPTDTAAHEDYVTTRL
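System: stable TRPC4beta/mu-opioid receptor HEK293 cells; Dosing: single-point compound dosing; Measured by: Fluo4 Ca2+ flux fluorescence; Read-out basis: per-well B score of integrated baseline-normalized Fluo4 ratio.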
TRPC6 activator: mouse TRPC6 channel activation; Q61143; HEK293-TRPC6 membrane potential dye fluorescence; active compounds read high; B-score at 10 µM; 310,000 tested, 0.13% active;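 active = B-score of the integrated fluorescence ratio above library mean plus 3 SD, and starting fluorescence ratio within library mean plus 5 SD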;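 also: higher score means more depolarization so channel activation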
TRPC4 PAM: allosteric potentiators of mouse TRPC4 channel; Q9QUQ5; HEK293 TRPC4beta/mu-opioid, DAMGO EC20, Fluo-4 Ca2+ flux; active compounds read high; B-score at 10 µM; 310,000 tested, 0.42% active;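 active = B-score of calcium response area above 5 SD of library B-scores, with initial fluorescence ratio within 5 SD of library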;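 also: B-score of integrated fluorescence ratio over time as area under calcium response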
TRPC6 inh: mouse TRPC6 channel inhibition; Q61143; HEK293-TRPC6, membrane potential dye, ACh-evoked depolarization; active compounds read low; B-score at 10 µM; 310,000 tested, 1.1% active; AID 2553;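 active = B-score under library mean minus 3 SD, initial fluorescence not abnormally high, positive integrated signal ratio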;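 also: B-score derived from integrated fluorescence ratio over the kinetic read; more negative B-score means stronger inhibition of depolarization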
TRPC4 act: opens the mouse TRPC4 cation channel; Q9QUQ5; HEK293 TRPC4beta/mu-opioid, Fluo4 calcium fluorescence; active compounds read high; B-score at 10 µM; 310,000 tested, 0.49% active;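 active = B-score above 5 SD of library B-scores, and initial fluorescence ratio not above library mean plus 5 SD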;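 also: positive B-score marks a calcium rise read as TRPC4 activation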
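Assay system – TRPC4beta and mu-opioid receptor HEK293 stable cells · Measured by – Fluo4 fluorescence, kinetic · Schedule – dye loading 45 min room temperature, 110 s kinetic read · Read-out – B-scored integrated calcium fluorescence ratio · Controls – buffer and maximal DAMGO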
TRPC4 sel inh 2: second selectivity test of TRPC6 inhibitors: effect on mouse TRPC4 | shares compounds with TRPC6 inh | HEK293 TRPC4/MOR, membrane potential dye fluorescence; channel activated by saturating DAMGO dose | inhibition, % at 10 µM | 920 tested, 42% active | AID 2776;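 active = compounds whose fluorescence signal differed from control wells by over 3 SD, either direction, in both duplicate plates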
TRPC4 spec: tests whether TRPC6 inhibitors also affect mouse TRPC4; shares compounds with TRPC6 inh; HEK293 TRPC4/mu-opioid, membrane potential fluorescence; activity change, negative = inhibition, % at 10 µM; 920 tested, 61% active; AID 2777;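 active = rise or fall in signal beyond 3 SD of buffer-only wells in both replicate plates, either sign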;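 also: integrated kinetic ratio of fluorescence range over baseline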
HEK293 MPD ctr 2-1: second counter-screen for TRPC6 inhibitors: parental HEK293 cells. shares compounds with TRPC6 inh. parental HEK293 membrane potential dye fluorescence; maximal acetylcholine challenge after compound addition. signal change vs control, % at 10 µM. 920 tested, 31% active. AID 2779;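 active = membrane potential signal moving either way by over 3 SD of the maximum-effect control, in both duplicate plates, meaning non-specific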
HEK293 MPD ctr-1: parental HEK293 nonspecific activity of TRPC6 inhibitors. shares compounds with TRPC6 inh. AID 2780. membrane potential signal change, % at 10 µM. parental HEK293 membrane potential dye fluorescence. 920 tested, 60% active;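 active = membrane potential signal shifting up or down by more than 3 SD of buffer-only wells, on both duplicate plates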
HEK293 MPD ctr-2: parental HEK293 nonspecific activity of TRPC6 modulators. AID 488924. 2,400 tested, 51% active. membrane potential dye fluorescence. shares compounds with TRPC6 inh. membrane potential signal change, % at 10 µM;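 active = membrane potential signal moves up or down beyond 5 SD from buffer-only wells, on both duplicate plates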
HEK293 MPD ctr 2-2: second counter-screen for TRPC6 modulators: effect in parental HEK293 cells. 2,400 tested, 14% active. AID 488926. inhibition, % at 10 µM. shares compounds with TRPC6 inh. membrane potential dye fluorescence; after compound, maximal acetylcholine stimulation;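 active = membrane potential signal drops by more than 5 SD from the mean control signal, in both duplicate plates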;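 also: plate controls were acetylcholine ECmax control wells for no effect and buffer only wells for full effect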
TRPC4 ctr mod: selectivity of TRPC6 modulators against mouse TRPC4. percent change from control (negative = decrease, positive = increase), % at 10 µM. AID 488927. 2,400 tested, 69% active. HEK293 TRPC4/mu-opioid, membrane potential fluorescence. shares compounds with TRPC6 inh;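 active = membrane potential signal moved up or down beyond 5 SD of buffer control wells, in both duplicate plates, actives on both sides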;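 also: plate controls were assay buffer wells for no effect and DAMGO maximal-effect wells for full effect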
TRPC4 ctr inh 2: mouse TRPC4 off-target activity of TRPC6 modulators, second screen. inhibition, % at 10 µM. AID 488928. 2,400 tested, 55% active. shares compounds with TRPC6 inh. HEK293 TRPC4/mu-opioid, membrane potential dye fluorescence; stimulated with maximal-effect DAMGO;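 active = drop in membrane potential signal beyond 5 SD of the control wells in both duplicate plates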;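 also: TRPC4 counter screen for TRPC6 hits run under conditions tuned for TRPC6 not TRPC4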
TRPC6 inh conf: mouse TRPC6 inhibitor confirmation | inhibition, % at 10 µM | shares compounds with TRPC6 inh | HEK293-TRPC6, membrane potential dye, ACh-evoked depolarization | 3,300 tested, 43% active;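 active = fluorescence ratio falls more than 5 SD below the full-stimulation control mean, in both duplicate runs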;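 also: integrated fluorescence ratio of peak minus minimum over baseline after agonist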
TRPC6 act confirm: confirmation of mouse TRPC6 activators. shares compounds with TRPC6 inh. HEK293-TRPC6 membrane potential dye fluorescence, FDSS. activation, % at 10 µM. 2,800 tested, 11% active;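 active = ratio signal rise beyond 5 SD above unstimulated control wells' mean, seen in both duplicate runs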;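 also: plate controls were buffer EC0 wells for no effect and acetylcholine ECmax response for full effect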
Numbers without * were called inactive; i = inactive; nt = no result given; + = active, no number. This is a sample that favours compounds with a hit; in the whole collection about 2.3% have one here.

SMILES | TRPC4 block | TRPC6 activator | TRPC4 PAM | TRPC6 inh | TRPC4 act | HEK293 MPD ctr-2 | HEK293 MPD ctr 2-2 | TRPC4 ctr mod | TRPC4 ctr inh 2 | TRPC6 inh conf | TRPC6 act confirm | others
CS(=O)(=O)N(CC(=O)N1CCCC1)c1ccccc1Br | i | i | i | i | i | nt | nt | nt | nt | nt | nt
c1ccc(Cn2c(CNc3nc4ccccc4n3CCN3CCCCC3)nc3ccccc32)cc1 | i | i | i | -6.65* | i | nt | nt | nt | nt | i | i | TRPC4 sel inh 2=59.0%*;TRPC4 spec=11.1%*;HEK293 MPD ctr 2-1=284.5%*;HEK293 MPD ctr-1=6.9%*
O=C(CSc1ccc(-c2cccnc2)nn1)Nc1ccc(F)cc1 | i | i | i | i | i | nt | nt | nt | nt | nt | nt
COc1cc(C(=O)Nc2ccc(N(C)C)cc2)cc(OC)c1OC | i | i | i | -6.4* | i | i | i | i | i | i | i
CCOC(=O)c1c(CSc2ccccc2)n(C)c2ccc(O)c(CN3CCOCC3)c12 | i | i | i | -5.46* | i | i | i | i | 55.0%* | 36.5%* | i
COCCN1CC(O)=C(c2nc3ccccc3c(=O)[nH]2)C1=N | i | i | i | i | i | nt | nt | nt | nt | nt | nt
CSCCC(NC(=O)c1ccccc1Br)C(=O)N1CCCCCCC1 (stereo unspecified) | i | i | i | i | i | nt | nt | nt | nt | nt | nt
Cc1cccc2c1Sc1ccc(Cl)cc1CC2N1CCNCC1 (stereo unspecified) | i | i | i | -5.12* | i | i | i | i | 61.0%* | 43.0%* | i
CCOC(=O)c1c(NC(=O)COC(=O)CCOc2ccc(C)cc2)sc(C(=O)N(C)C)c1C | i | 14.3* | i | i | i | 480.5%* | i | 44.0%* | 66.0%* | i | i
COc1ccccc1NC(=O)C1CC(C(C)C)OC1=O (stereo unspecified) | i | i | i | i | i | nt | nt | nt | nt | nt | nt
Cc1ccn2c(NC(=O)C(C)(C)Oc3ccc(Cl)cc3)c(-c3cccs3)nc2c1 | i | i | i | -8.79* | i | -120.0%* | i | -26.0%* | 87.5%* | 58.0%* | i
CN1CCN(c2nc3c(c(=O)n(C)c(=O)n3C)n2Cc2ccccc2)CC1 | i | i | i | i | i | nt | nt | nt | nt | nt | nt
CS(=O)(=O)c1ccc(Cl)c(NC(=O)C2CCCN(C(=O)c3ccc(Cl)cc3)C2)c1 (stereo unspecified) | i | i | i | i | i | nt | nt | nt | nt | nt | nt
O=C(CCc1ccccc1)N1CCCC(Nc2ccc(F)cc2)C1 (stereo unspecified) | i | i | i | i | i | nt | nt | nt | nt | nt | nt
Cc1ccc(NC(=S)NCCN(C2CCCCC2)C2CCCC2)cc1C | i | i | i | -5.25* | i | 110.5%* | i | 16.0%* | 65.5%* | i | nt
Cc1noc(C)c1C(=O)N1CCC(C(=O)c2ccccc2)CC1 | i | i | i | i | i | nt | nt | nt | nt | nt | nt
C=CCNC(=S)NNC(=O)c1ccc(OCCC)cc1 | i | i | i | i | i | nt | nt | nt | nt | nt | nt
N=c1c(C(=O)NCCc2ccccc2)cc2c(=O)n3ccccc3nc2n1CCCN1CCOCC1 | i | i | i | i | i | nt | nt | nt | nt | nt | nt
Cc1cccc(N2CCN(C(=O)C(C)n3nc(C)n4c(cc5occc54)c3=O)CC2)c1C (stereo unspecified) | i | i | i | -5.07* | i | i | i | 13.5%* | i | i | nt
COc1cc(/C=C2/C(=O)NN(c3ccc(Cl)c(Cl)c3)C2=O)cc([N+](=O)[O-])c1O | i | i | i | i | i | nt | nt | nt | nt | nt | nt
Cc1ccccc1OCC(O)Cn1c(=N)n(Cc2ccccc2)c2ccccc21 (stereo unspecified) | -6* | i | i | -5.06* | 64* | 119.5%* | i | 40.5%* | 102.0%* | 69.5%* | nt
Cc1ccc(NC(=O)CN(C)C(=O)c2ccc(Cl)nc2)cc1 | i | i | i | i | i | nt | nt | nt | nt | nt | nt
CSc1cccc(NC(=S)N(CCCN2CCCC(C)C2)Cc2cccs2)c1 (stereo unspecified) | i | i | i | -8.05* | i | nt | nt | nt | nt | 56.0%* | i | TRPC4 sel inh 2=48.5%*;TRPC4 spec=2.2%*;HEK293 MPD ctr 2-1=i;HEK293 MPD ctr-1=3.1%*
CCOC(=O)c1c(-c2ccccc2)csc1NC(=O)/C(C#N)=C/c1ccc(OC)c(OC)c1 | i | i | i | i | i | nt | nt | nt | nt | nt | nt
CN1CCN(c2ccc(CNC(=O)c3cc4ccccc4o3)cc2)CC1 | i | i | i | -5.33* | i | i | i | i | 32.0%* | i | i
COCCC(=O)N1CCCC(CCC(=O)NCc2ccc(F)c(F)c2)C1 (stereo unspecified) | i | i | i | i | i | nt | nt | nt | nt | nt | nt
COc1ccc(/C=C/CN2CCC(Oc3ccc(C(=O)N4CCCCC4)cc3)CC2)cc1 | i | i | i | i | i | nt | nt | nt | nt | nt | nt
COc1ccccc1CNC(=O)c1ccc2c(=O)n3c(nc2c1)CCCCC3 | i | i | i | i | i | nt | nt | nt | nt | nt | nt
CCOC(=O)c1cnc2c(Cl)cccc2c1NCCN1CCOCC1 | i | i | i | i | i | nt | nt | nt | nt | nt | nt
C/C(=N\NC1=NCCN1)c1ccc(N)c([N+](=O)[O-])c1 | i | i | i | -5.97* | i | i | 108.0%* | i | 32.0%* | 48.5%* | i
